Consider 6 molecules from ChEMBL document CHEMBL1136011, “Nitric oxide releasing morpholine derivatives as hypolipidemic and antioxidant agents” (J Med Chem, 2002).

Assay [1] concerns Rattus norvegicus. Kind of assay: Hypolipidemic activity as percentage decrease in plasma levels of the cholesterol at 56 uM/kg administered intraperitoneally in rats. Format: functional. A digest of the protocol:
(§1)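 Hyperlipidemia induced in rats by Triton WR 1339 (200 mg/kg ip, aqueous solution). 1 h later, test agent 56 μmol/kg in saline given ip; controls receive saline alone. Blood is drawn from the aorta 24 h after Triton, and plasma total cholesterol, LDL-cholesterol and triglyceride are determined. Groups of four to six rats; Student's t-test.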

The test system of assay [2] is Rattus norvegicus. Kind of assay: Hypolipidemic activity as percentage decrease in plasma levels of the LDL-cholesterol at 56 uM/kg administered intraperitoneally in rats. Format: functional. Put shortly: as §1
Assay [3] has as its system Rattus norvegicus. Kind of assay: Hypolipidemic activity as percentage decrease in plasma levels of the triglyceride at 56 uM/kg administered intraperitoneally in rats. The format is functional. Put shortly:
as §1

Assay [4] can be described thus: In vitro percentage release of nitric oxide. Put shortly: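 Nitric oxide release measured spectrophotometrically at 540 nm with a commercial kit. Determinations at least in duplicate.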
Assay [5] relates to Rattus norvegicus. Kind of assay: Hypolipidemic activity as percentage decrease in plasma levels of the cholesterol at 168 administered perorally in rats. Format: functional. A digest of the protocol: (§2)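 Test agent 168 μmol/kg given orally to rats 3 h before Triton WR 1339 (200 mg/kg ip, aqueous solution). Blood is drawn from the aorta 24 h after Triton, and plasma total cholesterol, LDL-cholesterol and triglyceride are determined. Groups of four to six rats; Student's t-test.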

The subject of assay [6] is Rattus norvegicus. Kind of assay: Hypolipidemic activity as percentage decrease in plasma levels of the triglyceride at 168 administered perorally in rats. Format: functional. Put shortly:
as §2

Assay [7] deals with Rattus norvegicus. Kind of assay: Hypolipidemic activity as percentage decrease in plasma levels of the LDL-cholesterol at 168 administered perorally in rats. Format: functional. Put shortly:
as §2

In the case of `CC(C)(Sc1cc(C(C)(C)C)c(O)c(C(C)(C)C)c1)Sc1cc(C(C)(C)C)c(O)c(C(C)(C)C)c1` [PROBUCOL], the results for the Decrease in the assay with Rattus norvegicus [1], in the assay on Rattus norvegicus [2] and in the assay with Rattus norvegicus [3] were 18%, 18% and 11%, respectively.

Molecule `O=[N+]([O-])OCCCOC1(c2ccc(-c3ccccc3)cc2)CN2CCCCC2CO1` (stereo not drawn) gave a % release of nitric oxide in assay [4] of 4.6%. The Decrease in the assay on Rattus norvegicus [1] is reported as 20%; in the assay on Rattus norvegicus [2], 25%; in the assay on Rattus norvegicus [3], 37%.

Consider `CN1CCOC(OCCCO[N+](=O)[O-])(c2ccccc2)C1` (stereo not drawn), for which the % release of nitric oxide in assay [4] is 27.2 µM µM-1. Besides, the Decrease came to 20% in the assay on Rattus norvegicus [1], 43% with Rattus norvegicus [2] and 45% in the assay on Rattus norvegicus [3].

As to `CC(=O)N[C@@H](C(=O)O)C(C)(C)SN=O`, in assay [4], the % release of nitric oxide is 56.7%.

Regarding `CN1CC(OCCCO[N+](=O)[O-])(c2ccc(-c3ccccc3)cc2)OC2CCCCC21` (stereo not drawn), in assay [4], the % release of nitric oxide amounted to 1%. The Decrease is on record as 23% with Rattus norvegicus [1], 1% in the assay with Rattus norvegicus [2] and 38% with Rattus norvegicus [3].

The molecule `CN1CCOC(OCCCO[N+](=O)[O-])(c2ccc(-c3ccccc3)cc2)C1` (stereo not drawn) had a % release of nitric oxide in assay [4] of 17.3%. Further, the Decrease is on record as 40% in the assay on Rattus norvegicus [5]; 63% in the assay with Rattus norvegicus [1]; 47% with Rattus norvegicus [2]; 54% in the assay with Rattus norvegicus [6]; 85% in the assay on Rattus norvegicus [3]; 36% with Rattus norvegicus [7].
